The text below walks through data of ChEMBL document CHEMBL4024711, “Design, synthesis and biological evaluation of novel nitric oxide-donating protoberberine derivatives as antitumor agents” (Eur J Med Chem, 2017).

Molecules are shown by their SMILES.

Data set [1] deals with HepG2. The data set can be described thus: Cell cycle arrest in human HepG2 cells assessed as accumulation at S phase at 1 uM after 72 hrs by propidium iodide staining based flow cytometric method (reference value: 25.78%). The data set is classed as functional. The method in brief:
(§1)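 HepG2 cells were seeded and grown 24 h at 37 °C, 5% CO2. They were then exposed to 0, 0.5, 1 or 2 μM for 72 h, fixed in 70% ethanol at 4 °C for 12 h, and stained with RNase A plus propidium iodide for 30 min. DNA content was measured by flow cytometry to give the cell-cycle phase distribution.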
A general note: Flow cytometry measures light scatter and fluorescence of single cells or particles in a stream.

The test system of data set [2] is HepG2. Kind of data set: Disruption of mitochondrial membrane potential in human HepG2 cells assessed as collapse of the mitochondrial membrane potential at 1 uM after 72 hrs by JC1 staining based flow cytometric method (reference value: 3.05%). The data set is classed as functional. The method, boiled down: (§2)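 HepG2 cells were exposed to 0, 0.5, 1 or 2 μM for 72 h, washed in PBS, and resuspended in JC-1 incubation buffer at 37 °C for 15 min. The fractions of cells with healthy or collapsed mitochondrial membrane potential were determined by flow cytometry.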

Data set [3] has as its system HepG2. The data set can be described thus: Induction of apoptosis in human HepG2 cells assessed as late apoptotic cells at 0.5 uM after 72 hrs by Annexin V-APC/7-AAD staining based flow cytometric method (reference value: 0.51%). It counts as functional.
Data set [4] relates to HepG2. The data set can be described thus: Disruption of mitochondrial membrane potential in human HepG2 cells assessed as intact mitochondrial membrane at 1 uM after 72 hrs by JC1 staining based flow cytometric method (reference value: 96.94%). The data set is classed as functional. The method, boiled down:
as §2

The test system of data set [5] is H22. Kind of data set: Antitumor activity against […] H22 cells xenografted in ICR mouse assessed as tumor growth inhibition at 30 mg/kg, iv administered once daily for 21 days measured post last dose relative to control. Conditions: 504 h, read-out: TGI. It counts as functional. On the technique in general: In xenograft studies the graft and the host belong to different species.

In a further data set the test system is L02. The data set can be described thus: Cytotoxicity against human LO2 cells after 72 hrs by MTT assay. It counts as cell-based. The following applies: L02, 72 h. The method, boiled down: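 MTT assay. Cells were plated and grown 24 h at 37 °C, 5% CO2, then exposed to compound in medium with 0.1% DMSO for 72 h. MTT (5 mg/mL in PBS) was added for 4 h and absorbance read at 490 nm. IC50 was taken from dose-response curves; at least three independent experiments.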
In general terms: Tetrazolium dyes change colour on reduction, which living cells bring about.

For data set [6], the system named is HepG2. Kind of data set: Induction of apoptosis in human HepG2 cells assessed as necrotic cells at 1 uM after 72 hrs by Annexin V-APC/7-AAD staining based flow cytometric method (reference value: 2.44%). The data set is classed as functional.
In data set [7] the test system is HepG2. The data set can be described thus: Cell cycle arrest in human HepG2 cells assessed as accumulation at S phase at 0.5 uM after 72 hrs by propidium iodide staining based flow cytometric method (reference value: 25.78%). The data set is classed as functional. The method, boiled down:
as §1

In data set [8] the test system is HepG2. Kind of data set: Disruption of mitochondrial membrane potential in human HepG2 cells assessed as intact mitochondrial membrane at 2 uM after 72 hrs by JC1 staining based flow cytometric method (reference value: 96.94%). It counts as functional. The method in brief:
as §2

The test system of data set [9] is H22. The data set can be described thus: Antitumor activity against […] H22 cells xenografted in ICR mouse assessed as tumor growth inhibition at 15 mg/kg, iv administered once daily for 21 days measured post last dose relative to control. It counts as functional. The following applies: 504 h, read-out: TGI.
The next data set relates to Mus musculus. The data set can be described thus: Toxicity in ICR mouse xenografted with […] cells assessed as body weight at 30 mg/kg, iv administered once daily for 21 days measured post last dose (reference value: 26 +/- 0.6 g). It counts as organism-based. Conditions: in vivo, 504 h.
The test system of data set [10] is HepG2. The data set can be described thus: Cell cycle arrest in human HepG2 cells assessed as accumulation at G2 phase at 0.5 uM after 72 hrs by propidium iodide staining based flow cytometric method (reference value: 17.45%). The data set is classed as functional. The method in brief: as §1
The subject of data set [11] is HepG2. Kind of data set: Disruption of mitochondrial membrane potential in human HepG2 cells assessed as collapse of the mitochondrial membrane potential at 0.5 uM after 72 hrs by JC1 staining based flow cytometric method (reference value: 3.05%). It counts as functional. The method in brief: as §2

As a reminder, the IC50 is the concentration that gives 50% inhibition. With `COc1cc2c(cc1OC)-c1c(Br)c3ccc(OC)c(OCCCCCCCCO[N+](=O)[O-])c3c[n+]1CC2.[Br-]`, the Activity in the data set with HepG2 [1] was 23.1%; in the data set on HepG2 [2] it was 25.5%; in the data set on HepG2 [3] it was 2.39%; in the data set with HepG2 [4] it was 74.5%; with HepG2 [6], 4.32%; in the data set with HepG2 [7] it was 25.49%. Also, the Activity in the data set with HepG2 [8] is 59.5%; in the data set on Mus musculus, 25.2 g; in the data set with HepG2 [10] it was 23.38%; in the data set with HepG2 [11] it was 12.1%. Further, in the data set on H22 [5], the inhibition in vivo at 30 mg/kg came to 62.5%. The same compound had an IC50 in the data set with L02 of 28.9 µM. In addition, the inhibition in vivo at 15 mg/kg in the data set on H22 [9] came to 45.9%.
